Common to all, as to assay type: functional
The test system of test [1] is Candida parapsilosis. The test is described as follows: Antifungal activity against Candida parapsilosis clinical isolates assessed as inhibition of microbial growth incubated for 24 hrs by broth microdilution method. As to conditions: Lodderomyces parapsilosis. A digest of the protocol:
(§1)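 Twenty-two clinical Candida isolates (8 C. albicans, 4 C. glabrata, 3 C. tropicalis, 3 C. krusei, 2 C. parapsilosis, 2 C. sake) were identified by colony morphology and biochemistry and subcultured at 35 °C for purity. Compounds were dissolved in DMSO and tested by broth microdilution in Sabouraud dextrose broth per NCCLS/CLSI/EUCAST guidance. Values are geometric mean MIC per species (µg/mL).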

For test [2], the system named is Staphylococcus warneri. Kind of test: Antibacterial activity against Staphylococcus warneri assessed as inhibition of microbial growth incubated for 18 to 22 hrs by broth microdilution method. The gist of the method:
(§2)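 Broth microdilution in Mueller-Hinton II broth following NCCLS recommendations; compounds dissolved in DMSO.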
(In general: Broth dilution looks for growth in wells or tubes with falling amounts of substance.)

Test [3] deals with Enterococcus faecalis. Kind of test: Antibacterial activity against Streptococcus faecalis assessed as inhibition of microbial growth incubated for 18 to 22 hrs by broth microdilution method. A digest of the protocol:
as §2

The subject of test [4] is Escherichia coli. The test is described as follows: Antibacterial activity against Escherichia coli assessed as inhibition of microbial growth incubated for 18 to 22 hrs by broth microdilution method. The gist of the method:
as §2

Test [5] has as its system Candida albicans. The test is described as follows: Antifungal activity against Candida albicans clinical isolates assessed as inhibition of microbial growth incubated for 24 hrs by broth microdilution method. The gist of the method: as §1
Test [6] relates to Proteus mirabilis. The test is described as follows: Antibacterial activity against Proteus mirabilis assessed as inhibition of microbial growth incubated for 18 to 22 hrs by broth microdilution method. The gist of the method: as §2
The test system of test [7] is [Candida] sake. Kind of test: Antifungal activity against Candida sake clinical isolates assessed as inhibition of microbial growth incubated for 24 hrs by broth microdilution method. Conditions: Fermentozyma sake. The gist of the method:
as §1

In test [8] the test system is Enterobacter. Kind of test: Antibacterial activity against Enterobacter spp. assessed as inhibition of microbial growth incubated for 18 to 22 hrs by broth microdilution method. The gist of the method:
as §2

The test system of test [9] is Klebsiella oxytoca. The test is described as follows: Antibacterial activity against Klebsiella oxytoca assessed as inhibition of microbial growth incubated for 18 to 22 hrs by broth microdilution method. A digest of the protocol:
as §2

The subject of test [10] is Nakaseomyces glabratus. The test is described as follows: Antifungal activity against Candida glabrata clinical isolates assessed as inhibition of microbial growth incubated for 24 hrs by broth microdilution method. The gist of the method:
as §1

Test [11] relates to Candida tropicalis. Kind of test: Antifungal activity against Candida tropicalis clinical isolates assessed as inhibition of microbial growth incubated for 24 hrs by broth microdilution method. The gist of the method: as §1
Test [12] relates to Pichia kudriavzevii. Kind of test: Antifungal activity against Candida krusei clinical isolates assessed as inhibition of microbial growth incubated for 24 hrs by broth microdilution method. A digest of the protocol:
as §1

For test [13], the system named is Staphylococcus aureus. Kind of test: Antibacterial activity against Staphylococcus aureus assessed as inhibition of microbial growth incubated for 18 to 22 hrs by broth microdilution method. The gist of the method:
as §2

Molecules are shown by their SMILES.

Among the data in ChEMBL document CHEMBL4190362, “Synthesis, biological evaluation and quantitative structure-active relationships of 1,3-thiazolidin-4-one derivatives. A promising chemical scaffold endowed with high antifungal potency and low cytotoxicity” (Eur J Med Chem, 2017) are MIC values, retold here.

Consider `O=C1CS/C(=N/N=C\c2cccc([N+](=O)[O-])c2)N1Cc1ccccc1`, for which the minimal inhibitory concentration (MIC) (commonly the lowest concentration found to suppress growth) in test [1] was 2 µg/mL; in [2] it was not below 256 µg/mL; in [3], not below 256 µg/mL; in [4], not below 256 µg/mL; in [5], 2 µg/mL; in test [6] it was not below 256 µg/mL. Further, the MIC was 8 µg/mL in test [7]; not below 256 µg/mL in [8]; not below 256 µg/mL in test [9]; 2 µg/mL in [10]; 2 µg/mL in [11]; 2 µg/mL in test [12]. Moreover, the MIC in test [13] is not below 256 µg/mL.
With `C/C(=N/N=C1/SCC(=O)N1Cc1ccccc1)c1ccsc1`, the MIC in [1] was 128 µg/mL; in test [2], not below 256 µg/mL; in test [3], not below 256 µg/mL; in test [4], not below 256 µg/mL; in test [5], 256 µg/mL; in test [6], not below 256 µg/mL. Besides, the MIC in test [7] is 128 µg/mL; in test [8] it was not below 256 µg/mL; in test [9], not below 256 µg/mL; in [10], 4 µg/mL; in [11], 128 µg/mL; in test [12] it was 128 µg/mL. The MIC in test [13] was not below 256 µg/mL.
`C/C(=N/N=C1/SCC(=O)N1Cc1ccccc1)c1ccco1`: the MIC in test [1] was 256 µg/mL; in [2] it was not below 256 µg/mL; in test [3] it was not below 256 µg/mL; in test [4], not below 256 µg/mL; in [5], 256 µg/mL; in test [6] it was not below 256 µg/mL. The MIC in [7] was 256 µg/mL; in [8] it was not below 256 µg/mL; in test [9], not below 256 µg/mL; in test [10], 256 µg/mL; in test [11], 256 µg/mL; in test [12], 256 µg/mL. For the same molecule, in test [13], the MIC is not below 256 µg/mL.
On to `O=C1CS/C(=N/N=C\c2ccccc2[N+](=O)[O-])N1Cc1ccccc1`, for which the MIC in test [1] is 2 µg/mL; in test [2], not below 256 µg/mL; in test [3], not below 256 µg/mL; in test [4], not below 256 µg/mL; in test [5], 2 µg/mL; in test [6], not below 256 µg/mL. The MIC was 4 µg/mL in test [7]; not below 256 µg/mL in [8]; not below 256 µg/mL in test [9]; 2 µg/mL in [10]; 2 µg/mL in test [11]; 2 µg/mL in test [12]. In [13], the MIC is not below 256 µg/mL.
As for `C/C(=N/N=C1/SCC(=O)N1Cc1ccccc1)C1CCCCC1`, the MIC in test [1] was 8 µg/mL; in test [2], not below 256 µg/mL; in [3], not below 256 µg/mL; in test [4], not below 256 µg/mL; in [5] it was 8 µg/mL; in [6] it was not below 256 µg/mL. In addition, the minimum inhibitory concentration (MIC) in [7] is 8 µg/mL; in test [8], not below 256 µg/mL; in test [9], not below 256 µg/mL; in [10], 8 µg/mL; in [11], 8 µg/mL; in test [12], 8 µg/mL. In test [13], the MIC was not below 256 µg/mL.
For the molecule `O=C1CS/C(=N/N=C2CCCCCCC2)N1Cc1ccccc1`, the MIC in test [1] is 8 µg/mL; in test [2], not below 256 µg/mL; in test [3], not below 256 µg/mL; in test [4], not below 256 µg/mL; in test [5] it was 8 µg/mL; in test [6], not below 256 µg/mL. Further, the MIC in [7] is 8 µg/mL; in [8] it was not below 256 µg/mL; in [9], not below 256 µg/mL; in test [10], 8 µg/mL; in test [11], 8 µg/mL; in test [12], 8 µg/mL. For the same molecule, the minimal inhibitory concentration (MIC) in test [13] is not below 256 µg/mL.
As to `C/C(=N/N=C1/SCC(=O)N1Cc1ccccc1)c1ccc(Cl)s1`, the MIC in [1] was 128 µg/mL; in [2], not below 256 µg/mL; in [3], not below 256 µg/mL; in test [4], not below 256 µg/mL; in [5], 256 µg/mL; in test [6] it was not below 256 µg/mL. Moreover, the MIC is 128 µg/mL in [7]; not below 256 µg/mL in [8]; not below 256 µg/mL in test [9]; 8 µg/mL in test [10]; 256 µg/mL in test [11]; 128 µg/mL in [12]. In [13], the MIC was not below 256 µg/mL.
For the molecule `O=C1CS/C(=N/N=C\c2ccccc2)N1Cc1ccccc1`, the MIC in test [1] was 4 µg/mL; in [2], not below 256 µg/mL; in test [3], not below 256 µg/mL; in [4], not below 256 µg/mL; in test [5], 4 µg/mL; in test [6], not below 256 µg/mL. Moreover, the MIC was 16 µg/mL in [7]; not below 256 µg/mL in test [8]; not below 256 µg/mL in [9]; 4 µg/mL in test [10]; 16 µg/mL in [11]; 16 µg/mL in [12]. The MIC in test [13] is not below 256 µg/mL.
Turning to `O=C1CS/C(=N/N=C\c2ccco2)N1Cc1ccccc1`, the MIC in test [1] is 4 µg/mL; in test [2], not below 256 µg/mL; in test [3] it was not below 256 µg/mL; in test [4], not below 256 µg/mL; in test [5], 8 µg/mL; in [6], not below 256 µg/mL. For the same molecule, the MIC is 4 µg/mL in [7]; not below 256 µg/mL in test [8]; not below 256 µg/mL in test [9]; 4 µg/mL in [10]; 8 µg/mL in test [11]; 4 µg/mL in test [12]. Also, the MIC in test [13] was not below 256 µg/mL.
Consider `C/C(=N/N=C1/SCC(=O)N1Cc1ccccc1)c1cccs1`, for which the MIC in test [1] is 8 µg/mL; in test [2] it was not below 256 µg/mL; in test [3], not below 256 µg/mL; in [4] it was not below 256 µg/mL; in [5], 2 µg/mL; in test [6], not below 256 µg/mL. The MIC in test [7] was 8 µg/mL; in [8], not below 256 µg/mL; in [9] it was not below 256 µg/mL; in test [10] it was 4 µg/mL; in [11], 16 µg/mL; in test [12], 4 µg/mL. The MIC in [13] was not below 256 µg/mL.
Consider `CC1=C(/C=N\N=C2\SCC(=O)N2Cc2ccccc2)C(C)(C)CC=C1`, for which the MIC in [1] was 4 µg/mL; in test [2] it was not below 256 µg/mL; in test [3], not below 256 µg/mL; in test [4], not below 256 µg/mL; in test [5], 4 µg/mL; in test [6], not below 256 µg/mL. Besides, the MIC is 2 µg/mL in test [7]; not below 256 µg/mL in test [8]; not below 256 µg/mL in test [9]; 4 µg/mL in [10]; 2 µg/mL in test [11]; 4 µg/mL in [12]. For the same molecule, the MIC in test [13] was not below 256 µg/mL.
`O=C1CS/C(=N/N=C\c2cccs2)N1Cc1ccccc1`: the MIC in test [1] was 32 µg/mL; in test [2] it was not below 256 µg/mL; in test [3] it was not below 256 µg/mL; in test [4] it was not below 256 µg/mL; in test [5], 8 µg/mL; in [6], not below 256 µg/mL. The MIC in [7] is 32 µg/mL; in test [8] it was not below 256 µg/mL; in test [9], not below 256 µg/mL; in test [10], 8 µg/mL; in [11], 8 µg/mL; in test [12], 32 µg/mL. Also, the MIC in test [13] was not below 256 µg/mL.
Take `C/C(=N/N=C1\NC(=O)CS1)c1ccc(/C(C)=N\N=C2/NC(=O)CS2)cc1`: the MIC in test [1] was 2 µg/mL; in test [2], not below 256 µg/mL; in test [3], not below 256 µg/mL; in [4], not below 256 µg/mL; in test [5], 2 µg/mL; in test [6], not below 256 µg/mL. Also, the MIC in test [7] was 2 µg/mL; in test [8], not below 256 µg/mL; in [9] it was not below 256 µg/mL; in test [10], 2 µg/mL; in test [11] it was 2 µg/mL; in test [12], 2 µg/mL. Moreover, the MIC in test [13] was not below 256 µg/mL.
